Assay results as given in publication PMC3475218 (Theranostics, 2012).
“And” between values parts separate entries of the source, which are not always exact repeats. Identical values can stand only once.

Legend:
[1] = UV/Vis absorption and fluorescence spectra; format: physicochemical; conditions: from UV/Vis calibration curve of free TPC
Method in brief: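 Absorption spectra were recorded by UV-visible spectrophotometry on ethanol suspensions of nanoparticles and free photosensitizer. Fluorescence spectra were acquired on a spectrofluorimeter with xenon lamp excitation and a thermostatted cell compartment at 25°C.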

MDA-MB-231 cells [2] = test: Photo-induced cytotoxicity, real-time impedance-based cell analysis; design: species or system human; conditions: first 24 h post-exposure, before light irradiation; mean of six replicates
Method in brief: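 MDA-MB-231 cells were cultured in RPMI with 9% heat-inactivated FBS, penicillin/streptomycin and 2 mM L-glutamine at 37°C, 5% CO2. Cells were seeded at 10^4 per well on electrode plates, and impedance was read every 15 min. At 24 h, test nanoparticles were added at final photosensitizer concentrations of 0.05–10.00 µM, or Gd-matched control nanoparticles at 2.9–585.0 µM. Cells were kept in darkness for 24 h before washing, with six replicates. Cell index was calculated as background-subtracted impedance.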

MDA-MB-231 cells [3] = test: Photodynamic activity; format: cell-based, human; conditions: for DL50 (50% cell growth inhibitory light dose): 652 nm, 24 h incubation, MTT 24 h post-irradiation, six replicates
[4] = test system: recombinant chimeric neuropilin-1 (NRP-1) protein; test: Competitive binding to recombinant NRP-1 protein; conditions: 5 ng/mL biotinylated VEGF165, 2 µg/mL heparin, 2 h room temperature; n=3
Method in brief: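 Plates coated overnight at room temperature with recombinant chimeric NRP-1 (2 µg/mL in PBS), washed with PBS/0.05% Tween 20, and blocked with PBS/0.5% BSA for 1 h at 37°C. Biotinylated VEGF165 (5 ng/mL, with 2 µg/mL heparin) was added with increasing test nanoparticle concentrations, Gd-matched control nanoparticles, or excess unlabelled VEGF165 (0.5 µg/mL). Streptavidin-HRP colorimetric read-out at 450 nm was expressed relative to the no-competitor control, in triplicate.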

[5] = test system: orthotopic U87 human glioblastoma (tumor tissue) in nude rats; test: In vivo tumor MRI contrast enhancement kinetics; design: species or system rat; conditions: i.v., 25 µmol of Gd / 250 g
Method in brief: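 Male athymic nude rats (rnu/rnu) received 5.10^5 U87 cells in 5 μL HBSS stereotactically into the right striatum (0.5 mm anterior, 2.7 mm lateral to bregma) under i.p. ketamine/xylazine. About 20 days later, nanoparticles were given intravenously in 500 µL, diluted in 9‰ NaCl from an iso-osmolar 100 mM Gd stock at pH ~7.4. Tumor MRI signal was normalized to pre-injection and contralateral tissue, and its decline from peak was followed.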

[6] = Zeta potential measurement; format: physicochemical; conditions: ultrapure water, pH ~ 7.0, 5 mM gadolinium, 20°C, Zetasizer Nano ZS
Method in brief: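 Nanoparticles were suspended in ultrapure water at pH ~7.0 and 5 mM Gd and measured by electrophoretic light scattering (532 nm laser). Readings were taken 2.00 mm from the cell wall with an automatic attenuator at 20°C. Each sample ran 15 runs of 10 s, repeated three times.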

neuropilin-1 (NRP-1) = conditions: receptor expressed in angiogenic vasculature; ref [19], [20], [22]; cited from earlier work

Substance | TPC molecules per nanoparticle [1] | Cell index before irradiation (MDA-MB-231 cells [2]) | DL50 (50% cell growth inhibitory light dose) (MDA-MB-231 cells [3]; 0.1 µM TPC) | DL50 (50% cell growth inhibitory light dose) (MDA-MB-231 cells [3]; 1.0 µM TPC) | Photocytotoxic effectiveness, 1.0 µM vs 0.1 µM TPC (MDA-MB-231 cells [3]; ratio of DL50 at 0.1 and 1.0 µM) | Binding to NRP-1 (qualitative) [4] | Rate of decrease of tumor MRI contrast ([5]; decrease from maximum peak) | Half-life in tumor tissue (T1/2) ([5]; semi-logarithmic presentation of MRI contrast enhancement decrease) | Zeta potential [6] | NRP-1 targeting (qualitative) (neuropilin-1 (NRP-1))
H-ATWLPPR-OH [NP-TPC-ATWLPPR] | ~ 1.7 TPC molecules per nanoparticle | no decrease in cell index values | 9.16 J/cm^2 and 9.2 J/cm^2 | 2.80 J/cm^2 and 2.8 J/cm^2 | 3.3 times | greatly displaced | -0.0072 .min^-1 | 1.604 h | 12.9±4 mV | 
H-ATWLPPR-OH [ATWLPPR] |  |  |  |  |  |  |  |  |  | selectively target NRP-1 receptor
